Results as given in ChEMBL document CHEMBL1152572, “Synthesis and antimalarial activity of new chloroquine analogues carrying a multifunctional linear side chain” (Bioorg Med Chem, 2009).
pIC50: −log10 of the molar value.

Assays:
[1] = test system: Plasmodium falciparum; test: Antiplasmodial activity against chloroquine-resistant Plasmodium falciparum Dd2 assessed as SYBR Green 1 fluorescence emission after 72 hrs; type: functional, organism-based; details: Dd2, 72 h
Outline: (§1)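 Sorbitol-synchronized P. falciparum cultures (>95% ring stage) exposed to serial drug dilutions in complete medium at 0.5% parasitemia, 1% hematocrit final. Incubated 72 h, 37 °C. SYBR Green I then added, 1 h at 37 °C. Fluorescence read at 530 nm emission, 490 nm excitation. Each dilution run in triplicate; IC50 averaged from at least two separate assays.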

[2] = Resistance index, ratio IC50 for chloroquine-resistant Plasmodium falciparum Dd2 to IC50 for chloroquine-sensitive Plasmodium falciparum HB3; type: functional
[3] = test system: Plasmodium falciparum; test: Antiplasmodial activity against chloroquine-sensitive Plasmodium falciparum HB3 assessed as SYBR Green 1 fluorescence emission after 72 hrs; type: functional, organism-based; details: HB3, 72 h; outline: as §1

Compound | pIC50 [1] | Ratio IC50 [2] | pIC50 [3]
CCN(CC)CCNCCNc1ccnc2cc(Cl)ccc12 | 5.80 | 145 | 7.97
CCN(CC)CCCNCCOc1ccnc2cc(Cl)ccc12 | 6.67 | 2.3 | 7.02
CCN(CC)CC(=O)NCCNc1ccnc2cc(Cl)ccc12 | 5.47 | 4.7 | 6.15
CCN(CC)CCN(CC)CCNc1ccnc2cc(Cl)ccc12 | 7.28 | 10.5 | 8.30
CCN(CC)CCCCNCCNc1ccnc2cc(Cl)ccc12 | 5.89 | 41.5 | 7.51
CCN(CC)CCCCCNCCNc1ccnc2cc(Cl)ccc12 | 6.34 | 15.9 | 7.54
CCN(CC)CCCCCCN(CC)CCNc1ccnc2cc(Cl)ccc12 | 7.70 | 4 | 8.30
CCN(CC)CCCCCN(CC)CCNc1ccnc2cc(Cl)ccc12 | 7.41 | 4.3 | 8.05
CCN(CC)CCC(=O)NCCCOc1ccnc2cc(Cl)ccc12 | 6.12 | 0.3 | 5.64
CCN(CC)CCC(=O)NCCNc1ccnc2cc(Cl)ccc12 | – | 24.1 | –
CCN(CC)CCCNCCCOc1ccnc2cc(Cl)ccc12 | 6.62 | 12.2 | 7.71
CCN(CC)CCN(CCNc1ccnc2cc(Cl)ccc12)CCN(CC)CC | 6.82 | 21.5 | 8.15
CCN(CC)CCCN(CC)CCCOc1ccnc2cc(Cl)ccc12 | 6.97 | 1.4 | 7.11
CCN(CC)CCCCCC(=O)NCCNc1ccnc2cc(Cl)ccc12 | 5.57 | 9.4 | 6.54
CCN(CC)CCCN(CC)CCOc1ccnc2cc(Cl)ccc12 | 6.39 | 1.3 | 6.49
CCN(CC)CCCCCCNCCNc1ccnc2cc(Cl)ccc12 | 6.64 | 3.4 | 7.16
CCN(CC)CCCCN(CC)CCNc1ccnc2cc(Cl)ccc12 | 7.44 | 7.1 | 8.29
CCN(CC)CCCC(=O)NCCNc1ccnc2cc(Cl)ccc12 | 5.93 | 5.3 | 6.65
CCN(CC)CCCCC(=O)NCCNc1ccnc2cc(Cl)ccc12 | 5.92 | 5.2 | 6.64
CCN(CC)CCC(=O)NCCOc1ccnc2cc(Cl)ccc12 | 5.84 | 0.9 | 5.77
